The source made the active and inactive calls. The rule behind the calls is not given here.
How the values were obtained:
L1210 [1] = test: Inhibition of DNA synthesis in L1210 cells by the compound was determined the reduced incorporation of incorporation of [3H]dThd into DNA at concentration of 50 uM; type: functional; settings: Mus musculus
Outline: (§1)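 Cultured L1210 cells exposed to drug at 25, 50 or 100 µM. Label incorporation measured: [3H]dThd into DNA, [5-3H]Urd into RNA, [4,5-3H]L-Leu into protein. Values are percent inhibition of incorporation.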

L1210 [2] = test: Compound was tested for its ability to inhibit the incorporation of [3H]dThd into DNA at concentration of 100 uM; type: functional; settings: Mus musculus; outline: as §1
L1210 [3] = test: Effect of compound on macromolecular synthesis in L1210 cells in culture; 8.5-17uM; type: functional, cell-based; settings: Mus musculus
B-cell = test: Compound was tested for its cytotoxicity against B- cell line (Wi-L2 B -lymphoblasts); type: functional, cell-based; settings: Homo sapiens
Outline: (§2)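 Cells seeded at 1 × 10^5/mL in RPMI 1640 with 10% fetal calf serum, 2 mM L-glutamine and increasing drug concentrations. Cultured 3 days under 95% air/5% CO2. Viable cells counted microscopically after adding 0.1% erythrocin B, relative to drug-free cultures. Points are mean ± SEM, except the adenosine kinase-deficient mutant, which used duplicates.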

Wild type T- cell line = test: Compound was tested for its cytotoxicity against wild type T- cell line; type: functional, cell-based; settings: Homo sapiens; outline: as §2
L1210 [4] = test: Inhibition of RNA synthesis in L1210 cells by the compound was determined the reduced incorporation of [5-3H]-Urd into RNA at the concentration of 100 uM; NI denotes no inhibition; type: functional, cell-based; settings: Mus musculus; outline: as §1
L1210 [5] = test: Inhibition of DNA synthesis in L1210 cells by the compound was determined the reduced incorporation of incorporation of [3H]dThd into DNA at concentration of 25 uM; type: functional; settings: Mus musculus; outline: as §1
L1210 [6] = test: Inhibition of protein synthesis in L1210 cells by the compound was determined the reduced incorporation of [4,5-3H]L-Leu into protein; type: functional, Mus musculus; outline: as §1
T-cell = test: Compound was tested for its cytotoxicity against T- cell line; type: functional, cell-based; settings: Homo sapiens; outline: as §2
[7] = Compound was tested for its cytotoxicity against MGL-8 B -lymphoblasts; type: functional, Homo sapiens; outline: as §2

| IC50 (L1210 [3]) | Compound | inhibition at 50 µM (L1210 [1]) | inhibition at 100 µM (L1210 [2]) | IC50 (B-cell) | IC50 (Wild type T- cell line) | inhibition (L1210 [4]) | inhibition at 25 µM (L1210 [5]) | Inhibition (L1210 [6]) | IC50 (T-cell) | IC50 [7] |
| --- | --- | --- | --- | --- | --- | --- | --- | --- | --- | --- |
| 8500 nM | Nc1nc(O)c2ncn([C@@H]3O[C@H](CO)[C@@H](O)[C@@H]3F)c2n1 [F-ARAG] | 62% | 76% | ~750 nM | ~200 nM | inactive | 12% | 17% |  |  |
|  | Nc1nc2c(ncn2[C@@H]2O[C@H](CO)[C@@H](O)[C@H]2O)c(=O)[nH]1 [GUANOSINE] |  |  |  |  |  |  |  | 100 nM | 7000 nM |
